Measured values published in paper PMC4878416 (Diabetes, 2016).

What was measured:
[1] = molecular target: DYRK1B (Homo sapiens, UniProt Q9Y463); experiment: Human kinome profiling, DYRK1B; type: biochemical
Summary of the method: (§1)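 Human kinases profiled by commercial providers under their standard protocols; ATP within 15 μmol/L of the apparent KM for each enzyme.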

[2] = molecular target: T1, DYRK3 (Homo sapiens, UniProt O43781); experiment: Human kinome profiling, DYRK3; type: biochemical
T1 sequence (O43781 1-588): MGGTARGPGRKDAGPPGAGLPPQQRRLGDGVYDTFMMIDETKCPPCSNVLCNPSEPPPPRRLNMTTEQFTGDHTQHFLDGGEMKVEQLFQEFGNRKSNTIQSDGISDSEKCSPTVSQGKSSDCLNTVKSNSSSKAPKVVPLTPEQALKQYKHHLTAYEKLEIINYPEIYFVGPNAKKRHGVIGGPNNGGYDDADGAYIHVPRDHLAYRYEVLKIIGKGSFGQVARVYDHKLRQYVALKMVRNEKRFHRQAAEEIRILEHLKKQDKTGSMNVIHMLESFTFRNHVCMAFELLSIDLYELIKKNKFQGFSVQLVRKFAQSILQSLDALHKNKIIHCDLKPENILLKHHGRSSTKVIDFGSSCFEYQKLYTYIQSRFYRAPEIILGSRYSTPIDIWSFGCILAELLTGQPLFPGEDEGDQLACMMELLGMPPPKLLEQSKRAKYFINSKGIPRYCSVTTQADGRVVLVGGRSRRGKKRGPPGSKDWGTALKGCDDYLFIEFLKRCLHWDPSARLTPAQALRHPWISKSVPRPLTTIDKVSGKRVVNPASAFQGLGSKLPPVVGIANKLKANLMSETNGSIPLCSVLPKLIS
Summary of the method: as §1

[3] = molecular target: T2, DYRK4 (Homo sapiens, UniProt Q9NR20); experiment: Human kinome profiling, DYRK4; type: biochemical
T2 sequence (Q9NR20 1-520): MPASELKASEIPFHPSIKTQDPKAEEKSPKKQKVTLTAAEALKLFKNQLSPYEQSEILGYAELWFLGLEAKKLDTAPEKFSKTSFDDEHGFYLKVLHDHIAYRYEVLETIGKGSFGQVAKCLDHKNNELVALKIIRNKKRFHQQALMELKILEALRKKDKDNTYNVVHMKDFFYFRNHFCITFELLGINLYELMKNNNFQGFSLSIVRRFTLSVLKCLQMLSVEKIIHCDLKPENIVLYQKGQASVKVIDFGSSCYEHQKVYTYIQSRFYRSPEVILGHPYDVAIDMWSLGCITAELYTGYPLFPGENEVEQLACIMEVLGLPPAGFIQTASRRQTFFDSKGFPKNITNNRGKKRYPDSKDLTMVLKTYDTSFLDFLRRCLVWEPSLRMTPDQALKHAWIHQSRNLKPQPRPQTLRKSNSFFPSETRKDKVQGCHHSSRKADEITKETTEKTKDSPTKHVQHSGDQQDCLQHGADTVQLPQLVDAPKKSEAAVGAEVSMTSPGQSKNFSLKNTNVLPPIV
Summary of the method: as §1

[4] = molecular target: CLK1 (Homo sapiens, UniProt P49759); experiment: Human kinome profiling, CLK1; type: biochemical
Summary of the method: as §1

[5] = molecular target: CLK2 (Homo sapiens, UniProt P49760); experiment: Human kinome profiling, CLK2; type: biochemical
Summary of the method: as §1

[6] = molecular target: CLK3 (Homo sapiens, UniProt P49761); experiment: Human kinome profiling, CLK3; type: biochemical
Summary of the method: as §1

[7] = molecular target: CLK4 (Homo sapiens, UniProt Q9HAZ1); experiment: Human kinome profiling, CLK4; type: biochemical
Summary of the method: as §1

[8] = tested on: p27KIP phosphorylation (S10); experiment: Western blot of p27KIP phosphorylation; type: cell-based, rat; conditions: INS-1E cells, 24 or 48 h, 10 μmol/L harmine or 0.5 μmol/L 5-IT
Summary of the method: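 Cells were treated after overnight attachment and lysed in RIPA buffer. Western blots were probed for p27KIP S10 phosphorylation, with actin as loading control.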

[9] = tested on: intact human islets; type: cell-based; conditions: intact islets of three donors, 1 μmol/L, 6 days
Summary of the method: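 Intact islets from three donors received DMSO or 1 μmol/L test compound for 6 days, and expression was averaged geometrically. Fold changes were regressed by five-dimensional least squares against published expression data from sorted α, β, acinar, large-duct, small-duct and uncharacterised islet cells to estimate cell-mass changes. Significance was assessed by randomising the assignment of sorted replicate samples to cell types.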

[10] = tested on: human β-cells; type: in vivo; conditions: 0.25 mg/kg/BW i.p. twice a week for 3 weeks, vs vehicle
Summary of the method: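 NSG mice (male, 8–10 weeks old) were grafted with 1,000 IEQ of human islets under the kidney capsule. From 1 week post-graft they received test compound (0.25 mg/kg i.p., 50% DMSO) or vehicle twice weekly for 3 weeks, followed by BrdU 100 mg/kg i.p. for 3 days and sacrifice at 6 h. Graft sections were co-stained for insulin or PDX-1 with BrdU, Ki67 or pHH3. 1,000–2,000 β-cells were counted per animal; n = 3–4; mean ± SEM; unpaired t test.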

[11] = tested on: endogenous NSG pancreatic islets β-cells; experiment: β-cell proliferation in endogenous pancreatic islets of NSG mice; type: in vivo, mouse; conditions: 0.25 mg/kg/BW i.p. twice a week for 3 weeks, vs nontreated or sham-operated mice
Summary of the method: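 Pancreata came from human islet-grafted NSG mice dosed i.p. with test compound (0.25 mg/kg, 50% DMSO) or vehicle twice weekly for 3 weeks. Mice then received BrdU 100 mg/kg i.p. for 3 days and were killed 6 h after the final injection. Sections were stained for insulin, BrdU and DAPI, and BrdU+ β-cells were quantified; n = 4; mean ± SEM; unpaired t test.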

[12] = tested on: α-cells of human islet grafts; experiment: α-cell proliferation in human islets grafted under the mouse kidney capsule; type: in vivo; conditions: 0.25 mg/kg/BW i.p. twice a week for 3 weeks
[13] = tested on: α-cells of endogenous mouse pancreas; experiment: α-cell proliferation in endogenous mouse pancreas; type: in vivo; conditions: 0.25 mg/kg/BW i.p. twice a week for 3 weeks
[14] = tested on: primary rat neurons; experiment: Proliferation of primary rat neurons in culture; type: cell-based

Sequence of DYRK1B (Q9Y463 whole entry): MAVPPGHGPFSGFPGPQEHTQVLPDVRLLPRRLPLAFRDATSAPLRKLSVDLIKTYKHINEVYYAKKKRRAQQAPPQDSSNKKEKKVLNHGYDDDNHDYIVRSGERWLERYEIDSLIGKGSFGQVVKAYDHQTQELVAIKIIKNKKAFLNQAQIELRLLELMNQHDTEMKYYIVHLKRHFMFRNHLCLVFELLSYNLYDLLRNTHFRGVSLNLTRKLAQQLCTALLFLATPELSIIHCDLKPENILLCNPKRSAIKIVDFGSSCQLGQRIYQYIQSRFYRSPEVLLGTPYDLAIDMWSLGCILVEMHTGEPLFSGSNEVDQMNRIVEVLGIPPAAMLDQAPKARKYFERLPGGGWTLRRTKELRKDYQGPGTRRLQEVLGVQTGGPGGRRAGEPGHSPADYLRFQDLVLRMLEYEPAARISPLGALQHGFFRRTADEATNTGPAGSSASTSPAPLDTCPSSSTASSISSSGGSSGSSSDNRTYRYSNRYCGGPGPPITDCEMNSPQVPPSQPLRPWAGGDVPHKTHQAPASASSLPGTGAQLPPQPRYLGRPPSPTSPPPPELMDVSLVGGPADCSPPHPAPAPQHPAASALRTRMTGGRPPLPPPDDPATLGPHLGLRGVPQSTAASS
Sequence of CLK3 (P49761 whole entry): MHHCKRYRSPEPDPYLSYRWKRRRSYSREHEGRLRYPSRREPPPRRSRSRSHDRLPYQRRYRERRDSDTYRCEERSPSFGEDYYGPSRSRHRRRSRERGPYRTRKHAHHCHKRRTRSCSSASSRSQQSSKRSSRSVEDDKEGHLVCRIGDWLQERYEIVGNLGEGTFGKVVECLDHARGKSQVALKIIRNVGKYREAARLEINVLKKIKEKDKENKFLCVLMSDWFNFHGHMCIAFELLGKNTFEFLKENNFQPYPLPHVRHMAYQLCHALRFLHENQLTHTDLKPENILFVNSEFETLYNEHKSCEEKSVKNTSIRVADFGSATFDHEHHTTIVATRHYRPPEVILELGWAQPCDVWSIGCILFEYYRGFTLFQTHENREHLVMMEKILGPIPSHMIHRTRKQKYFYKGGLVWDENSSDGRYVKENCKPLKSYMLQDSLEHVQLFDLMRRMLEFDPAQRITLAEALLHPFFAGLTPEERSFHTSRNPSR
Sequence of CLK1 (P49759 whole entry): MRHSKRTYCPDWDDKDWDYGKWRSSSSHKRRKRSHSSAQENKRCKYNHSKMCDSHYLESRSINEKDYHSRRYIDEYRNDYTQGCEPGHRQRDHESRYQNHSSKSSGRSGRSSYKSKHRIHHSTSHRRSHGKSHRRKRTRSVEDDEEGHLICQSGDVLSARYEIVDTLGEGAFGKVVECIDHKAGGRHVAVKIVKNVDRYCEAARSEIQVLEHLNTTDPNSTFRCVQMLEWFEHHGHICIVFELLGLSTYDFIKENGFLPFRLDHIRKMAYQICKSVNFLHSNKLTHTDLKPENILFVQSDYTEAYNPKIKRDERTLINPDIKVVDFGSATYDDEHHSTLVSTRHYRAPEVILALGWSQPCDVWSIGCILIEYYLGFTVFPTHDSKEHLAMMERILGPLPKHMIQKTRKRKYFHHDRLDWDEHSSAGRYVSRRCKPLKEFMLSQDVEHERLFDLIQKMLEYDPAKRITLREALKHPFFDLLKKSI
Sequence of CLK2 (P49760 whole entry): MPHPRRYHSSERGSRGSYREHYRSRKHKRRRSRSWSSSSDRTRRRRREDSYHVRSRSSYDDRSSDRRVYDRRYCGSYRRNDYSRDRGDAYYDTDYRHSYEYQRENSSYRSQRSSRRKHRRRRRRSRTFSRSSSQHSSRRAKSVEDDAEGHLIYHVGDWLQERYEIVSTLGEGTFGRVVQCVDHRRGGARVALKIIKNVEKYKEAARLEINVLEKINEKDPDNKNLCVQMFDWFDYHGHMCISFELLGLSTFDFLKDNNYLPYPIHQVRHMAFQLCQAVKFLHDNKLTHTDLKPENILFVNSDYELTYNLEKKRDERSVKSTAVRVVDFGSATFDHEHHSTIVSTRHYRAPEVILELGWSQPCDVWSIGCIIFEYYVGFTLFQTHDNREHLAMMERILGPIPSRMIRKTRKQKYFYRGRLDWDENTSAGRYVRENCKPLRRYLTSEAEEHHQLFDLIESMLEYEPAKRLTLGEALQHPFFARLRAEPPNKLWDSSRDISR
Sequence of CLK4 (Q9HAZ1 whole entry): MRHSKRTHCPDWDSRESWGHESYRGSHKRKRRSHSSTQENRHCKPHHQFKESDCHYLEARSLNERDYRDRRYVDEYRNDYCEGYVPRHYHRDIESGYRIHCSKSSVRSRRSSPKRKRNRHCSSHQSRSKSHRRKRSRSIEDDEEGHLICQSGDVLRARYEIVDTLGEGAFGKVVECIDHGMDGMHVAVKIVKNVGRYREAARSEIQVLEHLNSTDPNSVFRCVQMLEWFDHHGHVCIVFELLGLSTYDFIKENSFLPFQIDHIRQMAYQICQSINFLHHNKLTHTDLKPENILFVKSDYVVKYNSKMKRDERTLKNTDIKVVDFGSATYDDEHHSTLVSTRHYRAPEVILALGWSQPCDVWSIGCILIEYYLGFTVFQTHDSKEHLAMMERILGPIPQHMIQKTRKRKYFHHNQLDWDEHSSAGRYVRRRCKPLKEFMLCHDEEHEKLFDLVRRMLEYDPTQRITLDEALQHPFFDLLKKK

remaining activity DYRK1B ([1]; 100 nmol/L): < 10%
IC50 ([1]; read-out: IC50 DYRK1B, ATP within 15 μmol/L of apparent KM): 10 nM
remaining activity DYRK3 ([2]; 100 nmol/L): < 10%
IC50 ([2]; read-out: IC50 DYRK3, ATP within 15 μmol/L of apparent KM): 3 nM
remaining activity DYRK4 ([3]; 100 nmol/L): < 10%
IC50 ([3]; read-out: IC50 DYRK4, ATP within 15 μmol/L of apparent KM): 129 nM
remaining activity CLK1 ([4]; 100 nmol/L): < 10%
IC50 ([4]; read-out: IC50 CLK1, ATP within 15 μmol/L of apparent KM): 36 nM
remaining activity CLK2 ([5]; 100 nmol/L): < 10%
IC50 ([5]; read-out: IC50 CLK2, ATP within 15 μmol/L of apparent KM): 10 nM
remaining activity CLK3 ([6]; 100 nmol/L): < 10%
IC50 ([6]; read-out: IC50 CLK3, ATP within 15 μmol/L of apparent KM): 195 nM
remaining activity CLK4 ([7]; 100 nmol/L): < 10%
IC50 ([7]; read-out: IC50 CLK4, ATP within 15 μmol/L of apparent KM): 14 nM
SMILES: Nc1ncnc2c1c(I)cn2[C@@H]1O[C@H](CO)[C@@H](O)[C@H]1O [5-IT, 5-iodotubercidin]
p27KIP phosphorylation [8]: decrease
increase in α-cell mass predicted by gene expression results ([9]; 95% CI 4.6–7.5): 6.1%
β-cell mass increase that could account for gene expression changes ([9]; 95% CI 5.8–9.2): 7.5%
increase in BrdU incorporation in β-cells of human islet grafts ([10]; P < 0.01): approximately fivefold
increase in Ki67 staining of β-cells of human islet grafts ([10]; P < 0.05): approximately sixfold
increase in PDX1/BrdU double-positive cells in human islet grafts ([10]; P < 0.05): approximately fourfold
increase in PDX1/Ki67 double-positive cells in human islet grafts ([10]; P < 0.05): approximately sixfold
increase in pHH3 immunostaining of β-cells of human islet grafts ([10]; P < 0.05): ~10 fold
increase in BrdU+ β-cells in endogenous NSG pancreatic islets [11]: ~2.5 fold
α-cell proliferation in human islet grafts, treated vs nontreated [12]: no significant alterations
α-cell proliferation in endogenous mouse pancreas, treated vs nontreated [13]: no significant alterations
effect on primary rat neurons in culture [14]: no effect
